Reference: ChEMBL document CHEMBL1629413, “Hirsutalins A-H, eunicellin-based diterpenoids from the soft coral Cladiella hirsuta” (J Nat Prod, 2010)

Columns and labels:
Ca9-22 = experiment: Cytotoxicity against human Ca9-22 cells by MTT assay; format: functional, cell-based
How it was run: (§1)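 Tumor cell lines from ATCC. Viability measured by MTT colorimetric method in duplicate, with doxorubicin as positive control. Read-out reported as IC50.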

[1] = Cytotoxicity against human Hep3B cells by MTT assay; format: functional, cell-based, Hep 3B2; how it was run: as §1
A549 = experiment: Cytotoxicity against human A549 cells by MTT assay; format: functional, cell-based; how it was run: as §1
RAW264.7 [2] = experiment: Antiinflammatory activity in mouse RAW264.7 cells assessed as accumulation of LPS-induced COX-2 at 10 uM by immunoblot analysis; format: functional
How it was run: (§2)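 RAW264.7 macrophages (ATCC) stimulated with LPS, with test compound at 10 μM. iNOS and COX-2 protein levels measured by western blotting. Levels expressed as % of cells treated with LPS alone.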

RAW264.7 [3] = experiment: Antiinflammatory activity in mouse RAW264.7 cells assessed as accumulation of LPS-induced iNOS at 10 uM by immunoblot analysis; format: functional; how it was run: as §2
MDA-MB-231 = experiment: Cytotoxicity against human MDA-MB-231 cells by MTT assay; format: functional, cell-based; how it was run: as §1
MCF7 = experiment: Cytotoxicity against human MCF7 cells by MTT assay; format: functional, cell-based; how it was run: as §1
HepG2 = experiment: Cytotoxicity against human HepG2 cells by MTT assay; format: functional, cell-based; how it was run: as §1

SMILES: C=C1C[C@H]2O[C@H]([C@@H]3[C@@H]([C@@H](C)COC(=O)CCC)CC=C(C)[C@@H]32)[C@](C)(OC(=O)[C@H](O)CC)CC[C@@H]1O [HIRSUTALIN A]
- IC50 (Ca9-22): 35 µM
- IC50 [1]: 29 µM
- IC50 (A549): 28 µM

SMILES: C=C1CC[C@H]([C@@H](C)COC(C)=O)[C@@H]2[C@H]1[C@H]1CC(=C)[C@@H](O)CC(OC(=O)C(CC)OC(=O)CCC)[C@@](C)(O)[C@@H]2O1 (some centres not stated) [HIRSUTALIN B]
- Activity (RAW264.7 [2]): 49%
- Activity (RAW264.7 [3]): 6.8%

SMILES: C=C1CC[C@H]([C@@H](C)CO)[C@@H]2[C@H]1[C@H]1CC(=C)[C@@H](O)CC[C@@](C)(OC(=O)C(CC)OC(=O)CCC)[C@@H]2O1 (some centres not stated) [HIRSUTALIN C]
- Activity (RAW264.7 [3]): 43.6%

SMILES: C=C1CC[C@H]([C@@H](C)CO)[C@@H]2[C@H]1[C@H]1CC(=C)[C@@H](O)CC[C@@](C)(OC(=O)C(CC)OC(C)=O)[C@@H]2O1 (some centres not stated) [HIRSUTALIN D]
- Activity (RAW264.7 [3]): 3.3%

SMILES: CCCC(=O)O[C@]1(C)CC[C@H](O)[C@@](C)(O)C[C@H]2O[C@@H]1[C@H]1[C@@H]2C(C)=CC[C@@H]1C(C)C [HIRSUTALIN E]
- IC50 (Ca9-22): 34 µM
- IC50 (MDA-MB-231): 41 µM
- IC50 (MCF7): 35 µM
- IC50 [1]: 14 µM
- IC50 (HepG2): 4.7 µM
- IC50 (A549): 34 µM

SMILES: C=C1CC[C@H]([C@@H](C)CO)[C@@H]2[C@H]1C(=O)C[C@@](C)(O)[C@H]1CC[C@@](C)(OC(=O)C(CC)OC(=O)CCC)[C@@H]2O1 (some centres not stated) [HIRSUTALIN F]
- IC50 (MCF7): 32 µM
- IC50 [1]: 29 µM
- IC50 (HepG2): 29 µM

SMILES: C=C1CC[C@H]([C@@H](C)COC(C)=O)[C@@H]2[C@H]1[C@H]1C[C@](C)(O)[C@@H](O)CC[C@@](C)(OC(=O)CCC)[C@@H]2O1 [HIRSUTALIN H]
- Activity (RAW264.7 [3]): 32.3%
